High-throughput results (PubChem)
This is a sample that favours compounds with a hit; in the whole collection about 3.5% have one here.
MrgX1 agonist = human MrgX1 receptor agonism, primary screen; MrgX1-HEK293 cells, Fluo-4 calcium fluorescence, agonist mode; stronger effect = higher value; B-score at 10 µM; hit rate 0.44% among 310,000; AID 588627;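 active = calcium response B-score plate-corrected fluorescence ratio at least 3 library SD, with starting fluorescence B-score inside 5 SD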
Target sequence (Q96LB2 whole entry, looked up): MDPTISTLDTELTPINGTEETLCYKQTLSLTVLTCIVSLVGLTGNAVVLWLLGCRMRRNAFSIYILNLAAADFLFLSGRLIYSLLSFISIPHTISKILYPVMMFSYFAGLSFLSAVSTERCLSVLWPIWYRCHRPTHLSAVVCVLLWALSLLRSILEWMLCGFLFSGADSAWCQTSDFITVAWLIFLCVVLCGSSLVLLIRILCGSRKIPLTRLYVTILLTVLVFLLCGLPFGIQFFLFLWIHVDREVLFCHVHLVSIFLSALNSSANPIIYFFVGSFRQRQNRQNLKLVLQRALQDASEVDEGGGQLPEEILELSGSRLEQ
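Assay system: stable human MrgX1 HEK293 cell line. Quantity: 15,000 cells per well. Schedule: cells plated overnight, dye loaded 0.5 h 37 °C, 0.5 h room temperature. Detection: Fluo-4 NW calcium-flux fluorescence, kinetic read. Read-out basis: peak-minus-minimum fluorescence over baseline, converted to B scores. Control set: positive and negative control wells on each plate.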
RGS4 inh = inhibitors of human RGS4; P49798; HEK293 M3R/RGS4 inducible, Fluo-4 calcium flux; stronger effect = higher value; triggered by carbachol at its EC20; B-score at 10 µM; hit rate 0.45% among 310,000; AID 463165;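 active = B-score, a plate-corrected calcium signal, over three deviations above library mean, with baseline fluorescence within five deviations of library mean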;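 also: RGS4 expression induced by doxycycline in cells with stable M3 receptor; B-score is computed from the integrated fluorescence ratio over baseline after carbachol; higher B-score means a larger calcium signal and so more RGS4 inhibition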
Target sequence (P49798 whole entry, looked up): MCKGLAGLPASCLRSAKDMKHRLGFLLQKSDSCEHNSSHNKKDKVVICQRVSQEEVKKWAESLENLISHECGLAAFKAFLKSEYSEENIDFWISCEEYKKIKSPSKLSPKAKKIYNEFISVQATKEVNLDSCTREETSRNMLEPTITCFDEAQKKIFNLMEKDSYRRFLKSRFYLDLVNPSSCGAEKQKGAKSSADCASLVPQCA
MrgX1 PAM = allosterically activates human MrgX1 receptor signaling; hit rate 0.63% among 310,000; Q96LB2; MrgX1-HEK293, Fluo-4 calcium flux, FDSS; stronger effect = higher value; B-score at 10 µM; AID 588675;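 active = plate-corrected calcium response at least 3 library SD above typical, normal starting fluorescence, not activating the receptor alone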;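 also: compound read alongside a low EC10 to EC30 dose of BAM8-22 agonist; peak minus trough fluorescence over baseline measured at the second addition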
MrgX1 antagonist = human MrgX1 receptor antagonism, primary screen. Q96LB2. MRGX1-HEK293 calcium flux, Fluo-4, BAM8-22 antagonism; stronger effect = lower value. B-score at 10 µM. hit rate 1.3% among 310,000;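 active = calcium-response B-score plate-corrected more than 3 library SD below zero, starting fluorescence within 5 deviations, no agonist response on first addition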;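 also: peak minus trough fluorescence over baseline after final BAM8-22 challenge near maximal dose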
RGS4 pot = potentiators or activators of RGS4 | hit rate 0.92% among 310,000 | AID 463111 | HEK293 M3R/inducible RGS4, carbachol calcium flux Fluo4; stronger effect = lower value | B-score at 10 µM;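 active = B-score of the integrated calcium signal more than 4 SD below the library mean, with starting fluorescence not abnormally high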;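 also: negative B-score means reduced calcium response which marks RGS4 activation or potentiation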
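Detection: kinetic calcium fluorescence imaging with Fluo4-AM dye, 2 µM / Material: HEK293 cells with stable M3R and inducible RGS4 / Schedule: recording 10 s baseline at 1 Hz, 100 s post-agonist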
MrgX1 ant reconf = confirmation of human MrgX1 receptor antagonists; shares compounds with MrgX1 antagonist; MrgX1-HEK293, BAM8-22 calcium flux, Fluo-4; stronger effect = lower value; remaining BAM8-22 calcium response % of control (stronger effect = lower value), % at 10 µM; hit rate 19% among 2,300;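 active = remaining agonist calcium response no higher than 100% minus 3 SD of agonist-only control wells, with starting fluorescence near control levels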;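 also: agonist BAM8-22 given at a near maximal EC90 to ECmax level; peak minus minimum fluorescence divided by baseline after agonist addition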
HEK293 Ca flux = counter-screen for MrgX1 antagonists: effect in parental HEK293 cells. fluorescence ratio F(max-min)/F0 at 10 µM. AID 624111. shares compounds with MrgX1 antagonist. Fluo-4 calcium fluorescence, FDSS. hit rate 2% among 4,000;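 active = duplicate-averaged calcium fluorescence ratio at least three times the standard deviation of buffer wells, a nonspecific response in parental cells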
HEK293 Ca counter = MrgX1 allosteric activator counter-screen hit in parental HEK293 cells. hit rate 0.4% among 4,000. shares compounds with MrgX1 antagonist. parental HEK293 calcium flux, Fluo-4 fluorescence ratio; stronger effect = higher value. fluorescence ratio F(max-min)/F0 at 10 µM. AID 624114;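 active = calcium fluorescence ratio, averaged over duplicates, at least 3 SD of the buffer-well ratio, meaning a nonspecific response in receptor-free cells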;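 also: untransfected parental HEK293 lacking MrgX1 used as counterscreen for MrgX1 allosteric activators; fluorescence change taken during the second addition on a kinetic imager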
HEK293 Ca cntr2 = MrgX1 activator counter-screen hit in parental HEK293 cells | Fluo-4 calcium fluorescence (FDSS); stronger effect = higher value | fluorescence ratio F(max-min)/F0 at 10 µM | shares compounds with MrgX1 antagonist | hit rate 8.7% among 4,000 | AID 624115;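 active = calcium fluorescence ratio at least three times the spread of buffer wells, meaning a non-specific response in parental cells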
Numbers without * were called inactive; i = inactive; / = no result shown.

SMILES	MrgX1 agonist	RGS4 inh	MrgX1 PAM	MrgX1 antagonist	RGS4 pot	MrgX1 ant reconf	HEK293 Ca flux	HEK293 Ca counter	HEK293 Ca cntr2
O=C(NCCCn1ccnc1)c1cc(S(=O)(=O)N2CCOCC2)c(Cl)cc1Cl	i	i	i	-5.1*	i	i	i	i	i
Cc1cc(NCCO)c2ccccc2n1	i	i	i	-4.6*	i	i	i	i	i
C=CCN1C(=O)/C(=C/c2ccc(OCC(=O)O)cc2)S/C1=N/c1nccs1	i	i	i	i	i	/	/	/	/
CN(CCN1CCOCC1)C(=O)CC1C(=O)NCCN1Cc1ccccc1F (stereo not given)	i	i	i	-8.6*	i	i	i	i	i
Cc1cccc(NC(=O)c2ccc(CN3CCN(Cc4ccccc4)CC3)cc2)c1	i	i	i	-7.9*	i	i	i	i	i
N#CCCCSc1nnnn1-c1cccc(Cl)c1	i	i	i	-5.8*	i	i	i	i	i
CCC(CC)c1nn2c(N)c(/C=C3\C=Nc4ccccc43)c(=O)nc2s1	i	i	i	i	i	/	/	/	/
Brc1ccc(-c2c[n+]3c(n2-c2ccccc2)SCC3)cc1	i	i	i	i	i	/	/	/	/
Cc1cc(-c2ccccc2)[nH]c(=O)c1S(=O)(=O)c1ccc(Cl)cc1	i	i	i	-9*	i	i	i	i	i
O=S(=O)(c1cccc2cccnc12)N1CCCCC1	i	i	i	i	i	/	/	/	/
CCN(CC)C(=O)c1cc(-c2ccc3c(c2)OCO3)on1	i	i	i	i	i	/	/	/	/
CCOC(=O)c1c(NC(=O)CSC2=NN3CCCC(=O)N=C3S2)sc2c1CCCCC2	i	i	i	i	i	/	/	/	/
COc1ccc(OC)c(CN2CCCC(CO)C2)c1 (stereo not given)	i	i	i	i	i	/	/	/	/
NC(=S)Nc1cccc2[nH]ccc12	i	i	i	i	i	/	/	/	/
CCCNC(=O)c1ccccc1NC(=O)Nc1ccccc1C	i	/	i	i	/	/	/	/	/
Cc1ccc(NC(=O)Cc2c(Cl)cccc2Cl)cc1S(=O)(=O)N(C)C	i	i	i	-19*	i	i	i	i	i
O=C(OCC(=O)N1CCN(c2ccccc2)CC1)c1ccc(O)cc1O	i	i	i	i	i	/	/	/	/
CC(NC(=O)CN1C(=O)c2ccccc2C1=O)c1ccccc1 (stereo not given)	i	i	i	i	i	/	/	/	/
Cc1ccc(Cc2cnc(N3C(=N)SC(c4ccccc4)C3=O)s2)cc1 (stereo not given)	i	i	i	-5.2*	i	i	i	i	i
CCCNC(=O)N1CCC(C(=O)c2cccc(F)c2)CC1	i	i	i	-4.9*	i	i	i	i	i
Cc1ccc(C)c(NC(=O)CS(=O)(=O)c2cn(C)c3ccccc23)c1	i	i	i	-13*	i	i	i	i	i
Cc1ccccc1NC(=O)C1C2/C=C\CCCCC21 (stereo not given)	i	i	i	-4.5*	i	i	i	i	i
CCCSc1nc2c(c(=O)[nH]c(=O)n2C)n1Cc1ccccc1	i	i	i	i	i	/	/	/	/
COc1cccc(NC(=O)CNC(=O)c2ccc(C)cc2)c1	i	i	i	-9.1*	i	i	i	i	i
CC(C)(C)c1ccc(C(=O)N2CCC(=O)N(C(CO)Cc3ccccc3)CC2)cc1 (stereo not given)	i	i	i	i	i	/	/	/	/
SMILES	MrgX1 agonist	RGS4 inh	MrgX1 PAM	MrgX1 antagonist	RGS4 pot	MrgX1 ant reconf	HEK293 Ca flux	HEK293 Ca counter	HEK293 Ca cntr2
N#CC1=C(N)Oc2cc(O)ccc2C1c1ccccc1 (stereo not given)	i	i	i	i	i	/	/	/	/
O=C(O)c1ncc(Cl)c(Cl)c1Cl	i	i	i	i	i	/	/	/	/
O=C(CCOc1ccccc1)Nc1ccccc1F	i	i	i	i	i	/	/	/	/
O=C(c1ccco1)N1CCN(C(=O)N2CCCCC2)CC1	i	i	i	i	i	/	/	/	/
CN1c2ccccc2Oc2nnc(Cl)cc21	i	i	i	i	i	/	/	/	/
Cc1ccccc1NC(=O)CSc1nnc2ccc(-c3cccnc3)nn12	i	i	i	i	i	/	/	/	/
O=C(CSc1nnc(CNC(=O)c2ccc(F)cc2)o1)NCc1ccc2c(c1)OCO2	i	i	i	-7.6*	i	i	i	i	i
CCN(CC)c1ccc(S(=O)(=O)N2CCCCC2)cc1NC(=O)CN1C(=O)NC2(CCCC2)C1=O	i	i	i	i	i	/	/	/	/
Cc1ccc(Nc2nc(NCCO)c3ccccc3n2)cc1C	i	i	i	-6.1*	i	78%*	i	i	i
COCCn1c(C)cc(C(=O)CSc2n[nH]c(N)n2)c1C	i	i	i	-4.8*	i	i	i	i	i
CSc1nnc(NC(=O)c2nc(S(=O)(=O)Cc3ccccc3)ncc2Cl)s1	i	i	i	-4.7*	i	71%*	i	i	i
COc1ccc(NC(=O)NCc2cccnc2)cc1	i	i	i	-7.6*	i	i	i	i	i
O=C(O)CN1C(=O)/C(=C/C=C/c2ccccc2)SC1=S	i	i	i	i	i	/	/	/	/
CN(C)c1ccc(/C=C(\NC(=O)c2ccccc2)C(=O)NCc2ccncc2)cc1	i	i	i	i	i	/	/	/	/
C=CCc1cccc(CNc2cnc3ccccc3c2)c1O	i	i	i	-6.6*	i	82%*	i	i	i
Cc1ccccc1C(=O)Oc1ccc(Br)cc1C(=S)N1CCCC1	i	i	i	-9.4*	i	i	i	i	i
